Here are results for 25 molecules from ChEMBL document CHEMBL1268932, “Discovery and SAR of a series of 4,6-diamino-1,3,5-triazin-2-ol as novel non-nucleoside reverse transcriptase inhibitors of HIV-1” (Bioorg Med Chem Lett, 2010).

Structures are written as SMILES. Where only a bound is given, the exact number is not on record here.

For data set [1], the system named is Human immunodeficiency virus 1. Briefly: Antiviral activity against wild type HIV1 assessed as inhibition of virus-induced cytopathic effect by cell based assay. The data set is classed as functional, organism-based. A digest of the protocol:
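Cell-based cytoprotection assay. The endpoint is EC50, the concentration giving 50% inhibition of the virus-induced cytopathic effect. Virus and cells were either HIV-1RF in CEM-SS cells or HIV-1IIIB in MT-4 cells.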
A general note: Damage to the host cells serves as the signal in cytopathic effect assays.

Data set [2] deals with Human immunodeficiency virus type 1 reverse transcriptase (Human immunodeficiency virus 1, UniProt Q72547). Briefly: Inhibition of wild type HIV1 reverse transcriptase.
In data set [3] the test system is Human immunodeficiency virus 1. Briefly: Antiviral activity against HIV1 NL4-3 containing reverse transcriptase K103N mutation infected in human CEM-SS cells assessed as inhibition of virus-induced cytopathic effect. Type of data set: functional, organism-based. The note with it: Human immunodeficiency virus 1, NL4-3, CEM-SS.
The nature of data set [4]: AUC in rat at 4 mg/kg, po or 2 mg/kg, iv. The data set is classed as ADME, organism-based. The note with it: plasma. A digest of the protocol:
(§1)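 Rats dosed orally at 4 mg/kg and intravenously at 2 mg/kg. Plasma parameters were Cmax and AUC, plus t1/2, Vdss and clearance after the IV dose. Apparent oral bioavailability was derived from both routes.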

Data set [5] addresses Human immunodeficiency virus type 1 reverse transcriptase (Human immunodeficiency virus 1, UniProt Q72547, L100I). Briefly: Inhibition of HIV1 reverse transcriptase L100I mutant.
In data set [6] the test system is Human immunodeficiency virus 1. In words: Antiviral activity against HIV1 NL4-3 containing reverse transcriptase Y181C mutation infected in human CEM-SS cells assessed as inhibition of virus-induced cytopathic effect. Type of data set: functional, organism-based. The note with it: Human immunodeficiency virus 1, NL4-3, CEM-SS.
In data set [7] the test system is Human immunodeficiency virus 1. In words: Antiviral activity against wild type HIV1 NL4-3 infected in human CEM-SS cells assessed as inhibition of virus-induced cytopathic effect. The data set is classed as functional, organism-based. Particulars: Human immunodeficiency virus 1, NL4-3, CEM-SS.
The nature of data set [8]: Oral bioavailability in rat at 4 mg/kg, po. The data set is classed as ADME, organism-based. The note with it: in vivo. A digest of the protocol: as §1
For data set [9], the target named is Human immunodeficiency virus type 1 reverse transcriptase (Human immunodeficiency virus 1, UniProt Q72547, Y188L). Briefly: Inhibition of HIV1 reverse transcriptase Y188L mutant.
Data set [10] can be described thus: Toxicity in human CEM-SS cells. The note with it: read-out: TC50 (the source's name). The data set is classed as cell-based.
The target in data set [11] is Human immunodeficiency virus type 1 reverse transcriptase (Human immunodeficiency virus 1, UniProt Q72547, V106A). Briefly: Inhibition of HIV1 reverse transcriptase V106A mutant.
Data set [12] is described as follows: Volume of distribution at steady state in rat at 4 mg/kg, po or 2 mg/kg, iv. Type of data set: ADME, organism-based. Particulars: in vivo, read-out: Vdss. In short, it runs like this: as §1
A short description of data set [13]: Clearance in rat at 4 mg/kg, po or 2 mg/kg, iv. The data set is classed as ADME, organism-based. Particulars: in vivo. In short, it runs like this: as §1
Data set [14] in a line: Half life in rat at 2 mg/kg, iv. Type of data set: ADME, organism-based. Also on record: dose 2 mg/kg, route intravenous. Particulars: in vivo. In short, it runs like this: as §1
A short description of data set [15]: Cmax in rat at 4 mg/kg, po. The data set is classed as ADME, organism-based. Also on record: dose 4 mg/kg, route oral. The note with it: in vivo. A digest of the protocol:
as §1

As a reminder, the EC50 is the concentration at which the effect is half-maximal. A word on the IC50: it is the concentration that inhibits the measured activity by half. Read a low IC50 as higher potency. For the molecule `Oc1nc(NCc2ccc3occc3c2)nc(Nc2c(F)cccc2-c2ccccc2)n1`, the EC50 in data set [1] was 400 nM. This molecule also gave an IC50 in data set [2] of 90 nM.
Taken in the same sequence, the figures for `Oc1nc(NCc2ccc3cc[nH]c3c2)nc(Nc2cccc(Oc3ccccc3)c2)n1` were more than 10000 nM and more than 100000 nM.
The matching figures for `COc1nc(NCc2ccc3occc3c2)nc(Nc2c(C)cccc2-c2ccccc2)n1`: 3000 nM and 2570 nM.
Take `Oc1nc(NCc2ccc3cc[nH]c3c2)nc(Nc2cccc(Br)c2)n1`: in data set [1], the EC50 was more than 10000 nM. The half-maximal inhibitory concentration (IC50) in [2] was 40000 nM.
In the case of `Cc1cccc(-c2ccoc2)c1Nc1nc(O)nc(N(C)Cc2ccc3occc3c2)n1`, the concentration giving a half-maximal response (EC50) in [1] came out at 7 nM. The IC50 in data set [2] amounted to 80 nM.
The matching figures for `Cc1cccc(-c2ccccc2)c1Nc1nc(O)nc(NCc2ccc3c(c2)OCCCO3)n1`: 2800 nM and 4400 nM.
With `Cc1cccc(-c2ccccc2)c1Nc1nc(O)nc(NCc2ccc3occc3c2)n1`, the EC50 in data set [1] is 200 nM. The molecule also showed an IC50 in data set [2] of 70 nM.
Usually AUC stands for concentration integrated over time. High values mean more exposure, low ones less exposure. What is called bioavailability is dose-corrected exposure relative to a reference, in per cent. The term half-life denotes how long it takes for the measured level to halve. Low values mean rapid decline, high ones slow decline. What is called Cmax is the highest concentration seen after dosing. On to `CN(Cc1ccc2occc2c1)c1nc(O)nc(Nc2c(F)cccc2-c2ccccc2)n1`, for which the EC50 is more than 1000 nM in [3], 100 nM in [6], 6 nM in data set [7] and 5 nM in [1]. In [4], this molecule had an AUC of 12.5 µM·h. Besides, the IC50 in data set [5] worked out at 47 nM; in data set [9], 6100 nM; in [11], 9100 nM; in data set [2], 8 nM. For the same molecule, the bioavailability in data set [8] was 38%. The CC50 in data set [10] is more than 1000 nM. Also, the Vd in data set [12] is 0.35 L/kg. The molecule also had a clearance in data set [13] of 5.17 mL/min/kg. This molecule gave a half-life in data set [14] of 1.45 h. Besides, in data set [15], the concentration peaked (Cmax) at 3.8 µM.
As to `Cc1cccc(-c2ccccc2)c1N(C)c1nc(O)nc(NCc2ccc3occc3c2)n1`, in data set [1], the EC50 worked out at 1500 nM. The molecule also registered an IC50 in data set [2] of 5100 nM.
Turning to `Cc1cccc(-c2ccccc2)c1Nc1nc(O)nc(N(C)Cc2ccc3c(c2)CCO3)n1`, the EC50 is more than 1000 nM in [3], 200 nM in [6], 6 nM in data set [7] and 3 nM in data set [1]. This molecule also returned an AUC in data set [4] of 15.6 µM·h. Further, the IC50 in [5] is 70 nM; in data set [9], 9500 nM; in [11] it was 36700 nM; in [2], 55 nM. In addition, the bioavailability in [8] amounted to 44%. The CC50 in [10] is more than 1000 nM. For the same molecule, the Vd in data set [12] was 0.32 L/kg. Moreover, the clearance in [13] is 4.5 mL/min/kg. In [14], this molecule had a half-life of 1.4 h. Moreover, in data set [15], the Cmax came out at 6.1 µM.
`CN(Cc1ccc2occc2c1)c1nc(O)nc(Nc2ccccc2N2CCOCC2)n1`: in data set [2], the IC50 is 4100 nM.
The molecule `CCN(Cc1ccc2occc2c1)c1nc(O)nc(Nc2c(F)cccc2-c2ccccc2)n1` came in with an IC50 in data set [2] of more than 100000 nM.
As to `Fc1cccc(-c2ccccc2)c1Nc1nc(Cl)nc(NCc2ccc3occc3c2)n1`, the IC50 in data set [2] was more than 100000 nM.
Turning to `Cc1cccc(-c2ccccc2)c1Nc1nc(O)nc(N(C)Cc2ccc3occc3c2)n1`, the EC50 in data set [1] is 120 nM. Also, the IC50 in data set [2] is 83 nM.
As for `Oc1nc(NCc2ccc3cc[nH]c3c2)nc(Nc2ccccc2-c2ccccc2)n1`, the EC50 in data set [1] was determined as 7200 nM. In data set [2], the IC50 is 3500 nM.
As for `Cc1cccc(-c2ccccc2)c1Nc1nc(O)nc(NCc2ccc3cc[nH]c3c2)n1`, the EC50 in data set [1] was determined as 900 nM. The IC50 in [2] stood at 500 nM.
Consider `CC(C)(Nc1nc(O)nc(Nc2c(F)cccc2-c2ccccc2)n1)c1ccc2c(c1)OCO2`, for which, in data set [2], the IC50 was more than 100000 nM.
As to `Cc1ccnc2c1NC(=O)c1cccnc1N2C1CC1` [NEVIRAPINE], the figures for the EC50 in [3], in data set [6] and in data set [7] were more than 1000 nM, more than 1000 nM and 200 nM, respectively. Also, in [10], the CC50 was more than 1000 nM.
For `Cc1cccc(-c2ccccc2)c1Nc1nc(O)nc(NCc2ccc3c(ccn3S(C)(=O)=O)c2)n1`, the EC50 in [1] is more than 10000 nM. Further, in data set [2], the IC50 was more than 100000 nM.
On to `CN(Cc1ccc2occc2c1)c1nc(O)nc(Nc2c(F)cc(F)cc2-c2ccccc2)n1`, for which the EC50 in [1] was found to be 10 nM. In [2], this molecule came in with an IC50 of 70 nM.
The matching figures for `Cc1cccc(-c2ccccc2)c1Nc1nc(O)nc(OCc2ccc3occc3c2)n1`: 4000 nM and 23600 nM.
Taken in the same sequence, the figures for `Cc1cccc(-c2ccccc2)c1Oc1nc(N)nc(NCc2ccc3occc3c2)n1` were more than 50000 nM and more than 100000 nM.
Regarding `Cc1cccc(-c2ccccc2)c1Nc1nc(O)nc(N(C)Cc2ccc3c(c2)OCO3)n1`, in data set [1], the EC50 was found to be 130 nM. The same molecule showed an IC50 in data set [2] of 90 nM.
With `Cc1cccc(-c2ccccc2)c1Oc1nc(O)nc(NCc2ccc3occc3c2)n1`, the EC50 in [1] came to 12600 nM. In data set [2], this molecule returned an IC50 of 9700 nM.
On to `O=C1Nc2ccc(Cl)cc2[C@@](C#CC2CC2)(C(F)(F)F)O1` [EFAVIRENZ], for which the EC50 in [3] was more than 1000 nM; in [6] it was 5 nM. Further, the CC50 in data set [10] was more than 1000 nM.
